Screening results as filed in PubChem BioAssay.
Mdm2-MdmX inh = human Mdm2/MdmX binding inhibition; O15151+Q00987; SaOS-2 split-luciferase Mdm2/MdmX complementation, luminescence; inhibition, % at 8 µM; 330,000 tested, 3% active;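 active means inhibition of at least 50% at 8 µM in the primary screen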
Target sequence (O15151 whole entry, looked up): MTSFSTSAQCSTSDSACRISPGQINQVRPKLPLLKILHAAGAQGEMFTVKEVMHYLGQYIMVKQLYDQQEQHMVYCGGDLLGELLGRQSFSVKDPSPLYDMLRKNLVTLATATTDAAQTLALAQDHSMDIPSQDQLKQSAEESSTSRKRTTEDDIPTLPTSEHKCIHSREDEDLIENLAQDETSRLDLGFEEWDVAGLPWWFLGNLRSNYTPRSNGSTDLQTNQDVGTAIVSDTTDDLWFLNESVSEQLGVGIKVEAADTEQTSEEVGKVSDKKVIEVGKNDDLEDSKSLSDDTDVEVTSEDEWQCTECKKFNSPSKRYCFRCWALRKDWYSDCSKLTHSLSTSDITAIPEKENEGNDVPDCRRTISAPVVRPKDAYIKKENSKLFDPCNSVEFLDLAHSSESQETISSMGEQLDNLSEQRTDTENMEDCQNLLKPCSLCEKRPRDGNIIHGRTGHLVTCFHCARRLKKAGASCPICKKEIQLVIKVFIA
Target sequence (Q00987 whole entry, looked up): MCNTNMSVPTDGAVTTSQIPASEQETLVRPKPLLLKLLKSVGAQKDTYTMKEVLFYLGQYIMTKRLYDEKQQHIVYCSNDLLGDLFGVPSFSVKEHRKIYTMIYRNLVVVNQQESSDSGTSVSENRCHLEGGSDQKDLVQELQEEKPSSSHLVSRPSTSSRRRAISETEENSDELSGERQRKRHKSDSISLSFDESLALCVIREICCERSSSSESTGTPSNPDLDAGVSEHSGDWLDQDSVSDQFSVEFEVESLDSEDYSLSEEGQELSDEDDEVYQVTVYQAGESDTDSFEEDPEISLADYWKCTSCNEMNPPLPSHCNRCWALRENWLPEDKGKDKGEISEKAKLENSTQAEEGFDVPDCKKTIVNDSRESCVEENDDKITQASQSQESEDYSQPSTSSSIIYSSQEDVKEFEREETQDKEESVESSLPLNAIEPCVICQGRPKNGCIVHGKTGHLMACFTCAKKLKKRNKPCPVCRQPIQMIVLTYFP
T cruzi repl = blocks replication of Trypanosoma cruzi. T. cruzi beta-gal in NIH3T3, luminescence, 90 h. inhibition, % (concentration not given with the values). 300,000 tested, 1.4% active;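 active means mean inhibition across valid replicates above about 55%, limit read from the data; inconclusive means mean below that limit but half or more replicates reach it; inactive means mean below it, under half of replicates reach it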;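 further: signal also drops with host cell toxicity which is not excluded here; higher percent means less beta-gal luminescence so fewer parasites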
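Incubation – ≥90 h infection period, 3 h prior cell attachment · System – NIH/3T3 fibroblasts plus reporter T. cruzi · Doses – compound pinned at 50 nL/well, DMSO · Read-out basis – percent inhibition of parasite-derived β-gal signal · Signal – luminescent β-galactosidase signal after 60 min lysis · Also added – 5000 T. cruzi trypomastigotes/well · Medium – Low-serum DMEM with 2% FBS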
aSyn 5UTR inh = MLPCN primary screen, SNCA 5' untranslated region. alpha-synuclein 5'UTR reporter, inhibitor activity. inhibition, % (tested at 7.5 µM). 300,000 tested, 0.82% active. AID 1813; in the data active means inhibition above about 60%; inconclusive means no clear call, values can overlap the other calls;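 further: H4 neuroglioblastoma cells stably carrying SNCA 5'UTR luciferase fusion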
SKKanGAS inh = inhibitors of SKKanGAS S. pyogenes growth in kanamycin (SK-promoter or general growth effect); inhibition, % at 7.5 µM; 300,000 tested, 1.3% active; BacTiter-Glo, 6 h;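 active means mean replicate score, as percent of positive control median, at least 50; inconclusive means mean below 50 but one replicate at or above 50; inactive means mean and every replicate below 50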;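 further: strain carries kanamycin resistance gene driven by streptokinase promoter and grows in 40 µg/ml kanamycin; loss of luminescence reflects streptokinase promoter inhibition or plain growth inhibition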
CSC inhib = blocks cancer stem cells | AID 2717 | 300,000 tested, 1.1% active | cancer stem cell-like cells viability, luminescence | inhibition, % at 7.5 µM; in the data active means inhibition above about 75%; inconclusive means no clear call, values can overlap the other calls; tested in HMLE shEcad cells
Mdm2 MdmX conf = confirmation of human Mdm2/MdmX interaction inhibitors | Mdm2-MdmX binding, luminescent assay | inhibition, % at 8 µM | shares compounds with Mdm2-MdmX inh | 10,000 tested, 55% active; in the data active means inhibition above about 40%
FLuc counter = counter-screen for Mdm2/MdmX inhibitors: full-length luciferase; shares compounds with Mdm2-MdmX inh; AID 504607; SaOS-2 full-length luciferase counterscreen, luminescence; inhibition, % at 8 µM; 6,200 tested, 77% active;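 active means mean inhibition at 8 µM reaching about 37%, which flags the compound as non-specific, limit read from the data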;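 further: p53-null SaOS-2 cells with luciferase driven by a doxycycline-inducible promoter; compound on cells about two nights before reading with doxycycline added after day one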
A number is an active result; – = inactive; ? = inconclusive; · = no result given. Most compounds without a hit are left out; they make up all but 5.4% or so of the library.

SMILES	Mdm2-MdmX inh	T cruzi repl	aSyn 5UTR inh	SKKanGAS inh	CSC inhib	Mdm2 MdmX conf	others
O=[N+]([O-])c1ccc(Sc2cccc3cccnc23)c2cccnc12	65	86	–	–	–	56	FLuc counter=50
CCc1cccc(NC(=O)Cn2c(=O)c3cccn3c3ccccc32)c1	–	–	–	–	–	·
O=[N+]([O-])c1ccc(S(=O)(=O)CC(CN2CCCCC2)N2CCCCC2)cc1 (stereo not given)	100	–	–	–	78	94	FLuc counter=51
Cc1cc(N(C)C)c(C#N)c(NCc2ccccc2)n1	–	–	–	–	–	·
COc1ccccc1NS(=O)(=O)c1cccc(C(=O)N/N=C/c2ccc(NC(C)=O)cc2)c1	–	–	–	–	–	·
COc1cccc(CN(C)C(=O)c2cc(-c3cccs3)nc3ccccc23)c1	58	–	–	–	–	43	FLuc counter=61
CC(=O)Nc1ccc(NC(=O)COC(=O)c2c3c(nc4ccccc24)CCN(Cc2ccccc2)C3)cc1	51	–	–	–	–	56	FLuc counter=84
C=CCc1cccc(/C=N/NC(=O)CNc2cccc3ccccc23)c1O	71	–	–	–	–	66	FLuc counter=39
O=C(COC(=O)C1CCN(S(=O)(=O)c2ccccc2C(F)(F)F)CC1)NCc1ccc(F)cc1	–	–	–	–	–	·
O=C(C1CC1)N1CCc2cc(S(=O)(=O)N3CCN(c4ccccc4)CC3)ccc21	–	–	–	–	–	·
COc1cc(CN2CCCC(C(=O)c3ccc4c5c(cccc35)CC4)C2)cc(OC)c1O (stereo not given)	–	–	–	–	–	·
Cc1ccc2c(c1)c(N=O)c(O)n2Cc1ccc(Cl)cc1	60.3	–	–	–	103.6	–
CN(CC(=O)Nc1ccccc1C(F)(F)F)C(=O)COc1cccnc1[N+](=O)[O-]	–	–	–	–	–	·
COC(=O)C1=C(Nc2ccc(C)cc2)C=C(C)C(C(=O)OC)C1c1cccc(OC)c1 (stereo not given)	52.9	58.0	–	–	–	56.9	FLuc counter=62.0
COC(=O)Cc1ccc(NC(=S)NCCSc2ccc(Cl)cc2)cc1	–	–	–	–	–	·
COc1ccccc1C(=O)Nc1nc2ccc(S(C)(=O)=O)cc2s1	53	–	–	–	–	–
N=c1c2c(n(Cc3ccc(Cl)c(Cl)c3)c3c1CCC3)CCCC2	73.7	69.5	–	–	·	52.0	FLuc counter=45.3
CCCCNc1c(-c2ccc(OC)c(SC(C)CC)c2)nc2ccc(Cl)cn12 (stereo not given)	–	·	·	·	–	·
CC1=NN(c2ccc(C(=O)O)cc2)C(=O)/C1=C/c1ccc(-c2ccccc2F)o1	–	–	–	–	–	·
FC(F)(F)c1nnc2c(Sc3ccc(Cl)cc3)nc3ccccc3n12	85	–	–	–	–	95	FLuc counter=–
Cc1cc(O)c(C2=Nc3ccccc3SC(c3ccc(Cl)cc3)C2)c(=O)o1 (stereo not given)	–	–	–	–	–	·
Cc1ccc(S(=O)(=O)N2CCN(S(=O)(=O)c3ccccc3Br)C2=O)cc1	–	·	·	·	·	·
COc1ccc(N2CC(C(=O)Nc3ccc([N+](=O)[O-])cc3Br)CC2=O)cc1 (stereo not given)	–	–	–	–	–	·
O=C(Cn1ncc(Cl)c(Cl)c1=O)Nc1ccc2c(c1)OCO2	100.3	·	·	·	·	82.8	FLuc counter=57.2
COc1ccc(C(=O)/C=C/c2ccc(OC)c(CN3CCOCC3)c2)cc1	–	–	–	–	–	·
SMILES	Mdm2-MdmX inh	T cruzi repl	aSyn 5UTR inh	SKKanGAS inh	CSC inhib	Mdm2 MdmX conf	others
COc1ccc2cc3c(N)nn(C(=O)c4cccc(F)c4)c3nc2c1	71.3	–	–	–	–	81.4	FLuc counter=43.4
Cc1nn(-c2ccccc2Cl)c(Cl)c1/C=N/Nc1cccc(C(=O)O)c1	73	–	103	–	–	83	FLuc counter=124
CC(Sc1nnc(-c2cccs2)n1N)C(=O)NCC1CCCO1 (stereo not given)	–	–	–	–	–	·
O=C(CCCN1C(=O)/C(=C/c2cccs2)SC1=S)Nc1ccccn1	56	–	–	–	–	60	FLuc counter=98
CC(C)(C)c1cc(NCCCn2ccnc2)n2ncc(-c3ccccc3)c2n1	–	–	–	–	–	·
C/C(=N\Nc1ccc(C(=O)O)cc1)c1ccc(Cl)s1	–	–	–	·	–	·
CCCn1c(SCC(=O)c2c(C)[nH]c(C)c2C(=O)OCC)nc2ccccc21	–	–	–	–	–	·
CCN1CCN(c2cc(C)c3cc(NC(=O)c4cc(OC)cc(OC)c4)ccc3n2)CC1	–	–	–	–	–	·
Nc1ccc(Oc2ccc3c(c2)C(=O)N(CC2CCCO2)C3=O)cc1 (stereo not given)	–	–	–	–	–	·
COc1cc(C2C3=C(Nc4ncnn42)c2ccccc2CC3)cc(OC)c1OC (stereo not given)	65.9	–	82.6	–	–	67.3	FLuc counter=130.6
CCC1CCCCN1S(=O)(=O)c1ccc(-n2cnnn2)c(C)c1 (stereo not given)	–	–	–	–	–	·
O=C1CCc2cc(S(=O)(=O)Nc3ccccc3F)cc3c2N1CCC3	–	–	–	–	·	·
CCOC(=O)N/N=C/c1ccc(N(CC)CC)cc1O	–	–	–	–	·	·
COc1cccc2cc(C(=O)Nc3cc(C)cc(C)c3)/c(=N/NS(=O)(=O)c3ccccc3)oc12	78	–	–	–	–	–
CS(=O)(=O)c1ccc2nc(NC(=O)c3ccc(Cl)cc3)sc2c1	–	–	–	–	–	·
CCOc1ccccc1CNC(=O)c1cc2oc3ccccc3c2n1C	84	–	?	–	–	87	FLuc counter=–
COc1cc(C(=O)Nc2ccc3nc4n(c(=O)c3c2)CCCCC4)cc(OC)c1OC	–	–	–	–	–	·
Clc1ccc(CSc2ccc(-c3ccccn3)nn2)cc1	60.4	67.8	–	–	127.3	59.6	FLuc counter=43.4
N=c1n(Cc2ccc(Cl)cc2)c2ccccc2n1CC(O)COc1ccccc1 (stereo not given)	88	–	–	–	–	–	FLuc counter=88
O=C(C[n+]1ccc(/C=C/c2ccccc2)cc1)c1ccc2c(c1)OCCO2	75	–	–	–	–	–
Cn1c(=O)oc2cc(S(=O)(=O)N3CCCC(C(=O)NC4CCCc5ccccc54)C3)ccc21 (stereo not given)	76.2	–	63.1	–	–	69.8	FLuc counter=54.4
COC(=O)C(NC(=O)CSc1nc(N)cc(=O)[nH]1)c1ccccc1 (stereo not given)	–	–	–	–	–	·
CCOCCCNC(=S)Nc1ccc(S(N)(=O)=O)cc1	–	–	–	–	–	·
CCOc1cc(CNC2CCCC2)cc(Cl)c1OCc1ccccc1	52	–	–	–	·	–
Cc1oc(-c2cccc(Cl)c2)nc1CN1CCC(C(=O)NCCCN2CC(C)CC(C)C2)CC1 (stereo not given)	100	?	–	–	–	98	FLuc counter=53
